In ChEMBL document CHEMBL2311491, “Development of new cyclic plasmin inhibitors with excellent potency and selectivity” (J Med Chem, 2013):

Tests used:
[1] = target: Trypsin (Sus scrofa, UniProt P00761); assay: Inhibition of pig trypsin using CH3SO2-D-Cha-Gly-Arg-pNA as substrate after 5 to 10 mins by micro plate reader analysis
[2] = target: Vitamin K-dependent protein C (Homo sapiens, UniProt P04070); assay: Inhibition of human activated protein C using H-D-Lys(Cbz)-Pro-Arg-pNA as substrate after 5 to 10 mins by micro plate reader analysis
[3] = target: Prothrombin (Homo sapiens, UniProt P00734); assay: Inhibition of human thrombin using CH3SO2-D-Cha-Gly-Arg-pNA as substrate after 5 to 10 mins by micro plate reader analysis
[4] = target: Plasma kallikrein (Homo sapiens, UniProt P03952); assay: Inhibition of human plasma kallikrein using H-D-Pro-Phe-Arg-pNA as substrate after 5 to 10 mins by micro plate reader analysis
[5] = target: Plasminogen (Homo sapiens, UniProt P00747); assay: Inhibition of human plasmin protease domain using Tos-Gly-Pro-Lys-pNA as substrate by micro plate reader analysis
[6] = target: Coagulation factor X (Homo sapiens, UniProt P00742); assay: Inhibition of human factor Xa using CH3OCO-D-Cha-Gly-Arg-pNA as substrate after 5 to 10 mins by micro plate reader analysis
[7] = target: Cytochrome P450 2C9 (Homo sapiens, UniProt P11712); assay: Inhibition of human recombinant CYP2C9 expressed in Trichoplusia ni BTI-TN-5B1-4 cells preincubated for 15 mins measured after 45 mins by spectrofluorimetry; format: ADME, cell-based
[8] = target: Cytochrome P450 2D6 (Homo sapiens, UniProt P10635); assay: Inhibition of human recombinant CYP2D6 expressed in Trichoplusia ni BTI-TN-5B1-4 cells preincubated for 15 mins measured after 45 mins by spectrofluorimetry; format: ADME, cell-based
[9] = target: Cytochrome P450 3A4 (Homo sapiens, UniProt P08684); assay: Inhibition of human recombinant CYP3A4 expressed in Trichoplusia ni BTI-TN-5B1-4 cells preincubated for 15 mins measured after 30 mins by spectrofluorimetry; format: ADME, cell-based
[10] = Metabolic stability in human liver microsomes assessed as degradation after 60 mins; format: ADME, Microsome; conditions: read-out: Drug degradation
[11] = Fraction unbound in human plasma; format: ADME, cell-free
[12] = target: L-type Ca channel, phenylalkylamine site (Rattus norvegicus, UniProt P22002+P27732+Q02485); assay: Displacement of [3H](-)-desmethoxyverapamil from wistar rat Ca channel L-type phenylalkylamine receptor at 10 uM; conditions: probe [3H](-)-desmethoxyverapamil
Procedure, shortened: (§1)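 Radioligand binding to the ion channel with test compound at 10 μM. Result expressed as % binding; negative values are read as no binding. Assays run by a contract laboratory.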

[13] = target: L-type Ca channel, dihydropyridine site (Rattus norvegicus, UniProt P22002+P27732+Q02485); assay: Displacement of [3H]nitrendipine from wistar rat Ca channel L-type dihydropyridine receptor at 10 uM; conditions: probe [3H]nitrendipine; procedure, shortened: as §1
[14] = target: L-type Ca channel, benzothiazepine site (Rattus norvegicus, UniProt P22002+P27732+Q02485); assay: Displacement of [3H]diltiazem from wistar rat Ca channel L-type benzothiazepine receptor at 10 uM; conditions: probe [3H]diltiazem; procedure, shortened: as §1
[15] = species on record: Rattus norvegicus; assay: Displacement of [3H]batrachotoxinin from wistar rat Na channel at 10 uM
Procedure, shortened: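 Single-point radioligand binding screen at 10 μM test compound, run by a contract lab under its own protocol. Read-out is percent binding, where negative values mean no binding.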

[16] = target: hERG (KCNH2) (Homo sapiens, UniProt Q12809); assay: Displacement of [3H]astemizole from human ERG channel at 10 uM; conditions: probe [3H]astemizole; procedure, shortened: as §1
[17] = tested on: Plasma; assay: Anticoagulant activity in human plasma assessed as concentration required to thrombin time; format: functional
Procedure, shortened: (§2)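 Clotting time measured in human plasma spiked with inhibitor. Value reported as EC200, the concentration that doubles the clotting time.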

[18] = tested on: Plasma; assay: Anticoagulant activity in human plasma assessed as concentration required to activated partial thromboplastin time; format: functional; procedure, shortened: as §2
[19] = tested on: Plasma; assay: Anticoagulant activity in human plasma assessed as concentration required to prothrombin time; format: functional; procedure, shortened: as §2
[20] = tested on: Plasma; assay: Anticoagulant activity in human plasma assessed as tPA-induced fibrinolysis; format: functional; conditions: in the assay text read “Antifibrinolytic activity” for “Anticoagulant activity”
Procedure, shortened: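 tPA-induced fibrinolysis in human plasma. Value reported as EC200, the inhibitor concentration that doubles the clot-to-lysis time.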

[21] = target: Serine protease 1 (Homo sapiens, UniProt P07477); assay: Inhibition of human trypsin
[22] = target: Urokinase-type plasminogen activator (Homo sapiens, UniProt P00749); assay: Inhibition of human uPA
[23] = target: Tissue-type plasminogen activator (Homo sapiens, UniProt P00750); assay: Inhibition of human tPA
[24] = target: Coagulation factor IX (Homo sapiens, UniProt P00740); assay: Inhibition of human FIXa
[25] = target: Coagulation factor XII (Homo sapiens, UniProt P00748); assay: Inhibition of human FXIIa
[26] = target: Coagulation factor XI (Homo sapiens, UniProt P03951); assay: Inhibition of human FXIa
[27] = target: Complement C1r subcomponent (Homo sapiens, UniProt P00736); assay: Inhibition of human C1r
[28] = target: Complement C1s subcomponent (Homo sapiens, UniProt P09871); assay: Inhibition of human C1s
[29] = target: Kallikrein-1 (Homo sapiens, UniProt P06870); assay: Inhibition of urinary kallikrein (unknown origin)
[30] = Thermodynamic solubility of the compound in 0.9% saline; format: physicochemical; conditions: read-out: Therm_solubility
[31] = target: Cytochrome P450 1A2 (Homo sapiens) (UniProt P05177); assay: Inhibition of human recombinant CYP1A2 expressed in Trichoplusia ni BTI-TN-5B1-4 cells preincubated for 15 mins measured after 45 mins by spectrofluorimetry
[32] = target: Cytochrome P450 2C19 (Homo sapiens) (UniProt P33261); assay: Inhibition of human recombinant CYP2C19 expressed in Trichoplusia ni BTI-TN-5B1-4 cells preincubated for 15 mins measured after 30 mins by spectrofluorimetry

Sequence of Coagulation factor X (P00742 41-179 limits assumed): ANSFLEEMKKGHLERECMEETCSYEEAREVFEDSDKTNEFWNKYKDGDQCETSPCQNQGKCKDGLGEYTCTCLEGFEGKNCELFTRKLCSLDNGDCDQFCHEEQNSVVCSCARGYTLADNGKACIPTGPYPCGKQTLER
Sequence of Coagulation factor X (P00742 235-488 limits assumed): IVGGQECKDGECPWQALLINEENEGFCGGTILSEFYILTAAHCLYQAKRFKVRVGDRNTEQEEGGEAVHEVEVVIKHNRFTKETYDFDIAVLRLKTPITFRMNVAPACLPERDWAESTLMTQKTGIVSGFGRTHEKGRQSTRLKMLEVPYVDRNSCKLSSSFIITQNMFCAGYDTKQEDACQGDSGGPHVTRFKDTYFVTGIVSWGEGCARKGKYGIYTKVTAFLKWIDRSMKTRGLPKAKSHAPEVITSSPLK
Sequence of Plasminogen (P00747 97-580 limits assumed): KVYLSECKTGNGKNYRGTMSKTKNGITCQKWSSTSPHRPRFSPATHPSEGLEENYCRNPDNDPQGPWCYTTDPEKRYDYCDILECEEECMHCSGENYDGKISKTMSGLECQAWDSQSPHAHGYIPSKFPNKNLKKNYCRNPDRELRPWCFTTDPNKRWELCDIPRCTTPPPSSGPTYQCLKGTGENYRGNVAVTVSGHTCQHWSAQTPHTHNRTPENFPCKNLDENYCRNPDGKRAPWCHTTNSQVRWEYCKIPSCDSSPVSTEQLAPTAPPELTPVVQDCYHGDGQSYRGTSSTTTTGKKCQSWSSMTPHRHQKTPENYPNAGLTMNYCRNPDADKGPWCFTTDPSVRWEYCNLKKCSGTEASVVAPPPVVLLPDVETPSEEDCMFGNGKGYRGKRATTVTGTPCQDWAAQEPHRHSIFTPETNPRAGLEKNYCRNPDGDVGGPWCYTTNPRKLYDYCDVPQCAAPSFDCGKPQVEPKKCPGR
Sequence of Plasminogen (P00747 581-810 limits assumed): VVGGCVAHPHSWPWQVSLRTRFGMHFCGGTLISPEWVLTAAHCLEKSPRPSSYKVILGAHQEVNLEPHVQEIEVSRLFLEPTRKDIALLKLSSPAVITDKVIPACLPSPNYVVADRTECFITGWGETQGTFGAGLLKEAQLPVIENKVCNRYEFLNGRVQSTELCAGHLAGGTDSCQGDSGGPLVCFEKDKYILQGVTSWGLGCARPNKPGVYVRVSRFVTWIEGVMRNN
Sequence of Vitamin K-dependent protein C (P04070 43-197 limits assumed): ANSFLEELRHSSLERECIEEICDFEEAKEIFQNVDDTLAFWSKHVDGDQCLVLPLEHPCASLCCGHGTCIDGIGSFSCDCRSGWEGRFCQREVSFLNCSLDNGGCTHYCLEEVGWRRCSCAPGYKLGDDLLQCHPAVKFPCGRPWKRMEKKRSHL
Sequence of Vitamin K-dependent protein C (P04070 212-461 limits assumed): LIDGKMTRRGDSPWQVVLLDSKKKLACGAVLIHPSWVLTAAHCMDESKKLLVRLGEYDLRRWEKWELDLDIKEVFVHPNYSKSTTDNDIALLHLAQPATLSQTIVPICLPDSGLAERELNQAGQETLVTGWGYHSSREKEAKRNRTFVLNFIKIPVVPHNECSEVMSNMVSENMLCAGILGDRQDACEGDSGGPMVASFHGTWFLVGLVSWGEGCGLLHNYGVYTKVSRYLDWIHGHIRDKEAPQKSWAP
Sequence of Plasma kallikrein (P03952 20-390 limits assumed): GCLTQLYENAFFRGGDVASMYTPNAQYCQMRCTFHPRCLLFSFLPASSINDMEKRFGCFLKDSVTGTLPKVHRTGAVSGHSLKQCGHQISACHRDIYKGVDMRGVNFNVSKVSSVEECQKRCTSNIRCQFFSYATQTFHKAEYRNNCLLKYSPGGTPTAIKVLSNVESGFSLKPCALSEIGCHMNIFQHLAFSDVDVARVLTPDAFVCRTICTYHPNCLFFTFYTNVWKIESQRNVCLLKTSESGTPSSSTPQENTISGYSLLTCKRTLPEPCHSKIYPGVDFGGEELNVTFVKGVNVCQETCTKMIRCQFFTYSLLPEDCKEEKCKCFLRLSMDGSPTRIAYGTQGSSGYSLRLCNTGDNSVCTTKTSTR
Sequence of Plasma kallikrein (P03952 391-638 limits assumed): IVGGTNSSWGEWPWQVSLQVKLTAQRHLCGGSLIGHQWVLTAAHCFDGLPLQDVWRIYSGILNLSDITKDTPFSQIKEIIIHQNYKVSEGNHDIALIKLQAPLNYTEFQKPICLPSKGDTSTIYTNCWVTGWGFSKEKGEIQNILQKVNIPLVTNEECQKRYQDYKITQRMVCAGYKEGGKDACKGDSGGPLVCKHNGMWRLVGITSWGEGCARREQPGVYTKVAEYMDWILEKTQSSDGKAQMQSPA
Sequence of Trypsin (P00761 whole entry): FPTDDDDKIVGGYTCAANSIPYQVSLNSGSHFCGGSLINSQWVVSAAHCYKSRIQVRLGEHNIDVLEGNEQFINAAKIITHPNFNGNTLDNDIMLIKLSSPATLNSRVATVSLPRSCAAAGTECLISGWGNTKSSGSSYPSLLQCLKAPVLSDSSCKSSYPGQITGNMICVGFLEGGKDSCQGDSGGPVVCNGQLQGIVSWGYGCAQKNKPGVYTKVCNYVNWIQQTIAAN
Sequence of Kallikrein-1 (P06870 whole entry): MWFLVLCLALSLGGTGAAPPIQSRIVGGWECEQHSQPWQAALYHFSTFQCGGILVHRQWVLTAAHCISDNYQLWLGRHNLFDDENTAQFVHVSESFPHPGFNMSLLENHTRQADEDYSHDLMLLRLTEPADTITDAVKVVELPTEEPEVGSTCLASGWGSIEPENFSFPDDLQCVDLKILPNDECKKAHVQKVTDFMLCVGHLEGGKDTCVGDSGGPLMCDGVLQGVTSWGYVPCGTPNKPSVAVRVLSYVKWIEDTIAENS
Sequence of Cytochrome P450 3A4 (P08684 whole entry): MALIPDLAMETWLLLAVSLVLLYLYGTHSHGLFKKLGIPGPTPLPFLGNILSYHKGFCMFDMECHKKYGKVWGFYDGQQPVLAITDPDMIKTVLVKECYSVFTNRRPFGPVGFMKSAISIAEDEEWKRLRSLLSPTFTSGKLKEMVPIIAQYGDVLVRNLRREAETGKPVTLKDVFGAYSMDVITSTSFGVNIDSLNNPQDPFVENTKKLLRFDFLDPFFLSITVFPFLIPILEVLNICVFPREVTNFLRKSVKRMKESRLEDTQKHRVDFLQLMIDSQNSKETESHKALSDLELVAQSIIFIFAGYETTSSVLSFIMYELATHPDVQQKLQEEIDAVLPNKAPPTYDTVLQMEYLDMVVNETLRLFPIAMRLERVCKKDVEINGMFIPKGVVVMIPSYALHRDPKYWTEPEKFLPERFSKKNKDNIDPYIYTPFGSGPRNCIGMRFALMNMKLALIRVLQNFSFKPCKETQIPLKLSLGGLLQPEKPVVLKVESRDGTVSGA
Sequence of Complement C1s subcomponent (P09871 16-437 limits assumed): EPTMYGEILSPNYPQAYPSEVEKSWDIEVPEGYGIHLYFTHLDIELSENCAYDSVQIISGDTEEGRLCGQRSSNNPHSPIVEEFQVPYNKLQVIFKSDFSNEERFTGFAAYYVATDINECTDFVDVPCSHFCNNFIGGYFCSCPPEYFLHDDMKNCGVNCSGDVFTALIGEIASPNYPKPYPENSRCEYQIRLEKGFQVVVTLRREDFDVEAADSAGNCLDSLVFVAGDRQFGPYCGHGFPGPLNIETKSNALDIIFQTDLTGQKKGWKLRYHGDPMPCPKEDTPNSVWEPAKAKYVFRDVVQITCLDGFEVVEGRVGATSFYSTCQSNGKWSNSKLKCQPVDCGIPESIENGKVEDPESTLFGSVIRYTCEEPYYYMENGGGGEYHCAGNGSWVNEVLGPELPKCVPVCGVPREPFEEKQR
Sequence of Complement C1s subcomponent (P09871 438-688 limits assumed): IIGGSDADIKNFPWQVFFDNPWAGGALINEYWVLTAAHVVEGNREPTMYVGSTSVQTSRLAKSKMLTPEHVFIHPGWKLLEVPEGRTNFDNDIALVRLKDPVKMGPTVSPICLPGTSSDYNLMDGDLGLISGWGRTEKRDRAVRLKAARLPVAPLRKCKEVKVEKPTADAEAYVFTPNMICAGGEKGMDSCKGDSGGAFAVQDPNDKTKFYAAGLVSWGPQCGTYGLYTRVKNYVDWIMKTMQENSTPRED
Sequence of Tissue-type plasminogen activator (P00750 whole entry): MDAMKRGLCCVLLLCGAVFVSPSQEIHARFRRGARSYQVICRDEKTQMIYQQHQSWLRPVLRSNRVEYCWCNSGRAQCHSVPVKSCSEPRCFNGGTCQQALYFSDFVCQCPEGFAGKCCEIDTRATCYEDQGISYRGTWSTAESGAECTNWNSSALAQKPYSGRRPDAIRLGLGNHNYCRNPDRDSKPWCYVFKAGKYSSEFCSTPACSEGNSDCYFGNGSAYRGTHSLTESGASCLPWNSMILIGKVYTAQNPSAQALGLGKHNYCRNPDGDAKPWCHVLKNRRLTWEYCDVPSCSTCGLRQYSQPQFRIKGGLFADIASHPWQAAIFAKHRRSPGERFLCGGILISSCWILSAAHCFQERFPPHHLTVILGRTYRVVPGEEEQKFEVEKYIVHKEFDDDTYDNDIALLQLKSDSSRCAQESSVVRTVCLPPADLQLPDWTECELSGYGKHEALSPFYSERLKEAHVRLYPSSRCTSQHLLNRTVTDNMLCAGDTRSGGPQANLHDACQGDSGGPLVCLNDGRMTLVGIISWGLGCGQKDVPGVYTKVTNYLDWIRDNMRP
Sequence of Cytochrome P450 2D6 (P10635 whole entry): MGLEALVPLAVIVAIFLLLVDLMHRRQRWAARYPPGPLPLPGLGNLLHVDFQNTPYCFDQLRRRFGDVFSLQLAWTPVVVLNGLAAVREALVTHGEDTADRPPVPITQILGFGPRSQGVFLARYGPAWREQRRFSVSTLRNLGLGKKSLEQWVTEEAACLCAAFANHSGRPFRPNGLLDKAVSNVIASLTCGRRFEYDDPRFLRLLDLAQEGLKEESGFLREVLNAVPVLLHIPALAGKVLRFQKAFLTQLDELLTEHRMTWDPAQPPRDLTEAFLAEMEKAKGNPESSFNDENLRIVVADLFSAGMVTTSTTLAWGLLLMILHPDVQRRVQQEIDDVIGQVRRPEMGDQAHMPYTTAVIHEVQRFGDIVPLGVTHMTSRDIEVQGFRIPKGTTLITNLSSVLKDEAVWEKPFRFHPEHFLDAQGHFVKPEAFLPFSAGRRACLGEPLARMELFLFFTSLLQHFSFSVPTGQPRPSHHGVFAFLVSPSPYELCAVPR

## C[C@H]1CN2CC(=O)Nc3ccc(cc3)C[C@@H](NS(=O)(=O)Cc3ccccc3)C(=O)N[C@H](C(=O)NCc3ccc(C(=N)N)cc3)Cc3ccc(cc3)NC(=O)CN1C[C@@H]2C
[1]
  Ki: 55 nM
[2]
  Ki: 4800 nM
[3]
  Ki: 8510 nM
[4]
  Ki: 242 nM
[5]
  Ki: 1.62 nM
[6]
  Ki: 3700 nM

## C[C@@H]1CN2CC(=O)Nc3ccc(cc3)C[C@@H](C(=O)NCc3ccc(C(=N)N)cc3)NC(=O)[C@H](NS(=O)(=O)Cc3ccccc3)Cc3ccc(cc3)NC(=O)CN1C[C@@H]2C
[1]
  Ki: 18.1 nM
[2]
  Ki: > 20000 nM
[3]
  Ki: 12100 nM
[4]
  Ki: 500 nM
[5]
  Ki: 1.15 nM
[6]
  Ki: 14000 nM

## N=C(N)c1ccc(CNC(=O)[C@@H]2Cc3ccc(cc3)NC(=O)CN3CCCN(CC3)CC(=O)NCc3ccc(cc3)C[C@@H](NS(=O)(=O)Cc3ccccc3)C(=O)N2)cc1
[1]
  Ki: 41.7 nM
[2]
  Ki: > 10000 nM
[3]
  Ki: 5870 nM
[4]
  Ki: 440 nM
[5]
  Ki: 0.76 nM
[6]
  Ki: 9000 nM

## N=C(N)c1ccc(CNC(=O)[C@@H]2Cc3ccc(cc3)NC(=O)CCN3CCN(CCC(=O)Nc4ccc(cc4)C[C@@H](NS(=O)(=O)Cc4ccccc4)C(=O)N2)CC3)cc1.O=C(O)C(F)(F)F
[7]
  IC50: > 100000 nM
[8]
  IC50: > 10000 nM
[9]
  IC50: > 10000 nM
[10]
  metabolised at 1 h: 2%
[11]
  fraction unbound: 0.67
[12]
  inhibition at 10 µM: 3%
[13]
  inhibition at 10 µM: -5%
[14]
  inhibition at 10 µM: -4%
[15]
  inhibition: 27%
[16]
  inhibition at 10 µM: 4%
[17]
  EC200: >100 µM
[18]
  EC200: >100 µM
[19]
  EC200: >100 µM
[20]
  EC200: 180 nM
[21]
  Ki: 8.4 nM
[22]
  Ki: 6500 nM
[23]
  Ki: > 40000 nM
[24]
  Ki: > 5000 nM
[25]
  Ki: > 20000 nM
[26]
  Ki: 3370 nM
[27]
  Ki: > 35000 nM
[28]
  Ki: > 35000 nM
[1]
  Ki: 38.3 nM
[2]
  Ki: > 15000 nM
[3]
  Ki: 26400 nM
[29]
  Ki: 10000 nM
[4]
  Ki: 1000 nM
[5]
  Ki: 0.2 nM
[6]
  Ki: 25000 nM
[30]
  solubility thermodynamic: > 2000 µg/mL
[31]
  IC50: > 100000 nM
[32]
  IC50: > 100000 nM

## N=C(N)c1ccc(CNC(=O)[C@@H]2Cc3cccc(c3)NC(=O)CN3CCN(CC3)CC(=O)Nc3ccc(cc3)C[C@@H](NS(=O)(=O)Cc3ccccc3)C(=O)N2)cc1
[1]
  Ki: 19.4 nM
[2]
  Ki: 4100 nM
[3]
  Ki: 8020 nM
[4]
  Ki: 12.9 nM
[6]
  Ki: 1800 nM

## N=C(N)c1ccc(CNC(=O)[C@@H]2Cc3cccc(c3)NC(=O)CCN3CCN(CCC(=O)Nc4ccc(cc4)C[C@@H](NS(=O)(=O)Cc4ccccc4)C(=O)N2)CC3)cc1
[1]
  Ki: 24.9 nM
[2]
  Ki: 880 nM
[3]
  Ki: 3250 nM
[4]
  Ki: 24 nM
[5]
  Ki: 5.1 nM
[6]
  Ki: 237 nM

## N=C(N)c1ccc(CNC(=O)[C@@H]2Cc3ccc(cc3)NC(=O)CN3CCCN(CC3)CC(=O)Nc3ccc(cc3)C[C@@H](NS(=O)(=O)Cc3ccccc3)C(=O)N2)cc1
[1]
  Ki: 3 nM
[2]
  Ki: > 10000 nM
[3]
  Ki: 14100 nM
[4]
  Ki: 392 nM
[5]
  Ki: 0.57 nM
[6]
  Ki: 7360 nM

## N=C(N)c1ccc(CNC(=O)[C@@H]2Cc3ccc(cc3)NC(=O)CN3CCN(CC3)CC(=O)Nc3cccc(c3)C[C@@H](NS(=O)(=O)Cc3ccccc3)C(=O)N2)cc1
[1]
  Ki: 7.8 nM
[2]
  Ki: 420 nM
[3]
  Ki: 604 nM
[4]
  Ki: 118 nM
[6]
  Ki: 415 nM

## N=C(N)c1ccc(CNC(=O)[C@@H]2Cc3ccc(cc3)NC(=O)CCN3CCN(CCC(=O)Nc4cccc(c4)C[C@@H](NS(=O)(=O)Cc4ccccc4)C(=O)N2)CC3)cc1
[1]
  Ki: 0.6 nM
[2]
  Ki: 3800 nM
[3]
  Ki: 376 nM
[4]
  Ki: 240 nM
[5]
  Ki: 4 nM
[6]
  Ki: 1260 nM

## N=C(N)c1ccc(CNC(=O)[C@@H]2Cc3ccc(cc3)NC(=O)CN3CCN(CC3)CC(=O)Nc3ccc(cc3)C[C@@H](NS(=O)(=O)Cc3ccccc3)C(=O)N2)cc1.O=C(O)C(F)(F)F
[7]
  IC50: > 100000 nM
[8]
  IC50: > 40000 nM
[9]
  IC50: > 22000 nM
[10]
  metabolised at 1 h: 0%
[11]
  fraction unbound: 0.61
[12]
  inhibition at 10 µM: 13%
[13]
  inhibition at 10 µM: -2%
[14]
  inhibition at 10 µM: 1%
[15]
  inhibition: -8%
[16]
  inhibition at 10 µM: 7%
[17]
  EC200: >100 µM
[18]
  EC200: >100 µM
[19]
  EC200: >100 µM
[20]
  EC200: 280 nM
[21]
  Ki: 44 nM
[22]
  Ki: 8900 nM
[23]
  Ki: > 100000 nM
[24]
  Ki: > 100000 nM
[25]
  Ki: > 100000 nM
[26]
  Ki: 4700 nM
[27]
  Ki: > 50000 nM
[28]
  Ki: > 100000 nM
[1]
  Ki: 62.6 nM
[2]
  Ki: > 25000 nM
[3]
  Ki: 13900 nM
[29]
  Ki: > 50000 nM
[6]
  Ki: > 10000 nM
[30]
  solubility thermodynamic: > 2000 µg/mL
[31]
  IC50: > 10000 nM
[32]
  IC50: > 100000 nM

## C[C@H]1CN2CC(=O)Nc3ccc(cc3)C[C@@H](C(=O)NCc3ccc(C(=N)N)cc3)NC(=O)[C@H](NS(=O)(=O)Cc3ccccc3)Cc3ccc(cc3)CNC(=O)CN1C[C@@H]2C
[1]
  Ki: 126 nM
[2]
  Ki: 1600 nM
[3]
  Ki: 2950 nM
[4]
  Ki: 116 nM
[5]
  Ki: 1.71 nM
[6]
  Ki: 3250 nM

## N=C(N)c1ccc(CNC(=O)[C@@H]2Cc3ccc(cc3)NC(=O)CN3CCN(CC3)CC(=O)NCc3ccc(cc3)C[C@@H](NS(=O)(=O)Cc3ccccc3)C(=O)N2)cc1
[1]
  Ki: 17.8 nM
[2]
  Ki: 3900 nM
[3]
  Ki: 884 nM
[4]
  Ki: 187 nM
[6]
  Ki: 2510 nM

## N=C(N)c1ccc(CNC(=O)[C@@H]2Cc3cccc(c3)NC(=O)CN3CCN(CC3)CC(=O)Nc3cccc(c3)C[C@@H](NS(=O)(=O)Cc3ccccc3)C(=O)N2)cc1
[1]
  Ki: 3.4 nM
[2]
  Ki: 39 nM
[3]
  Ki: 227 nM
[4]
  Ki: 3.2 nM
[6]
  Ki: 12.3 nM

## N=C(N)c1ccc(CNC(=O)[C@@H]2Cc3ccc(cc3)NC(=O)CCN3CCCN(CCC(=O)Nc4ccc(cc4)C[C@@H](NS(=O)(=O)Cc4ccccc4)C(=O)N2)CC3)cc1
[1]
  Ki: 10.2 nM
[2]
  Ki: 7800 nM
[3]
  Ki: 11200 nM
[4]
  Ki: 422 nM
[5]
  Ki: 1.32 nM
[6]
  Ki: 8500 nM
